Source: ChEMBL document CHEMBL3112527, “Quinoline-pyrimidine hybrids: synthesis, antiplasmodial activity, SAR, and mode of action studies” (J Med Chem, 2014)
Values after ≈ are worked out from the molar mass of the structure shown. Active and inactive are the calls of the source. The calls are words filed in the database; no cut-off is given here.

What was measured:
Punta Toro virus = assay: Antiviral activity against Punta Toro virus infected in African green monkey Vero cells assessed as inhibition of virus-induced cytopathicity; assay type: functional, organism-based
How it was run: (§1)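 Confluent monolayers (HEL, Vero, HeLa or CrFK, as applicable) were inoculated with 100 CCID50 of virus, with 1 CCID50 being the dose that infects 50% of cultures. Infection ran in the presence of varying compound concentrations. Inhibition of virus-induced cytopathicity was scored against infected cultures left untreated.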

Human alphaherpesvirus 1 [1] = assay: Antiviral activity against HSV-1 KOS infected in HEL cells assessed as inhibition of virus-induced cytopathicity; assay type: functional, organism-based; how it was run: as §1
Human alphaherpesvirus 2 = assay: Antiviral activity against HSV-2 G infected in HEL cells assessed as inhibition of virus-induced cytopathicity; assay type: functional, organism-based; details: strain G; how it was run: as §1
[2] = Cytotoxicity against cat CRFK cells assessed as cell viability by MTS assay; assay type: cell-based, Felis catus
How it was run: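 CRFK cells were exposed to varying sample concentrations. Cell viability was measured with the colorimetric formazan-based MTS assay, and the 50% cytotoxic concentration (CC50) was derived from it.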

Coxsackievirus B4 [3] = assay: Antiviral activity against Coxsackievirus B4 infected in human HeLa cells assessed as inhibition of virus-induced cytopathicity; assay type: functional, organism-based; how it was run: as §1
Human respirovirus 3 = assay: Antiviral activity against parainfluenza virus 3 infected in African green monkey Vero cells assessed as inhibition of virus-induced cytopathicity; assay type: functional, organism-based; how it was run: as §1
Plasmodium falciparum [4] = assay: Antiplasmodial activity against chloroquine-resistant asexual erythrocytic stage of Plasmodium falciparum Dd2 assessed as parasite growth inhibition by lactate dehydrogenase assay; assay type: functional, organism-based
How it was run: (§2)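 Parasite lactate dehydrogenase assay (modified Makler method). Samples held as 20 mg/mL stocks in DMSO, diluted on test day. Full dose-response: starting at 10 μg/mL, 2-fold serial dilution in complete medium over 10 concentrations down to 0.02 μg/mL. Chloroquine, artesunate and MMV390048 served as references. IC50 from nonlinear dose-response curve fitting; mean of three independent experiments.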

[5] = Aqueous solubility of the compound in PBS buffer at pH 7.4 after 24 hrs by HPLC analysis; assay type: physicochemical; details: pH 7.4, 24 h
Sindbis virus = assay: Antiviral activity against Sindbis virus infected in African green monkey Vero cells assessed as inhibition of virus-induced cytopathicity; assay type: functional, organism-based
[6] = n-octanol-PBS buffer distribution coefficient, log D of the compound at pH 7.4 after 24 hrs by HPLC analysis; assay type: physicochemical
Human alphaherpesvirus 1 [7] = assay: Antiviral activity against thymidine kinase-negative acyclovir-resistant HSV-1 KOS infected in HEL cells assessed as inhibition of virus-induced cytopathicity; assay type: functional, organism-based
How it was run: (§3)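 Confluent monolayers in 96-well plates were inoculated with 100 CCID50 of virus in the presence of varying concentrations of compound. Read-out was inhibition of virus-induced cytopathicity, compared with untreated infected cultures. Cytotoxicity was judged microscopically or by MTT viability staining.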

Human betaherpesvirus 5 [8] = assay: Antiviral activity against Cytomegalovirus AD169 infected in HEL cells assessed as inhibition of virus-induced cytopathicity; assay type: functional, organism-based
[9] = Solubility of the compound in octanol at pH 7.4 by HPLC analysis; assay type: physicochemical
Felid alphaherpesvirus 1 = assay: Antiviral activity against Feline herpesvirus infected in cat CRFK cells assessed as inhibition of virus-induced cytopathicity; assay type: functional, organism-based; how it was run: as §1
[10] = system: Vesicular stomatitis virus; assay: Antiviral activity against Vesicular stomatitis virus infected in HEL cells assessed as inhibition of virus-induced cytopathicity; assay type: functional, organism-based; how it was run: as §3
Coxsackievirus B4 [11] = assay: Antiviral activity against Coxsackievirus B4 infected in African green monkey Vero cells assessed as inhibition of virus-induced cytopathicity; assay type: functional, organism-based; how it was run: as §1
Plasmodium falciparum [12] = assay: Antiplasmodial activity against chloroquine-sensitive asexual erythrocytic stage of Plasmodium falciparum D10 assessed as parasite growth inhibition by lactate dehydrogenase assay; assay type: functional, organism-based; how it was run: as §2
[13] = Cytotoxicity against human HeLa cells assessed as alteration of cell morphology by microscopic analysis; assay type: cell-based; details: read-out: MIC
How it was run: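 Cells (Vero, HEL, MDCK or HeLa) were exposed to a range of sample concentrations. The value reported is the concentration required to cause a microscopically detectable alteration of normal cell morphology.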

Vaccinia virus = assay: Antiviral activity against Vaccinia virus infected in HEL cells assessed as inhibition of virus-induced cytopathicity; assay type: functional, organism-based; details: Orthopoxvirus vaccinia; how it was run: as §3
Feline coronavirus = assay: Antiviral activity against Feline coronavirus infected in cat CRFK cells assessed as inhibition of virus-induced cytopathicity; assay type: functional, organism-based; how it was run: as §1
[14] = system: Vesicular stomatitis virus; assay: Antiviral activity against Vesicular stomatitis virus infected in human HeLa cells assessed as inhibition of virus-induced cytopathicity; assay type: functional, organism-based; how it was run: as §3
Influenza A virus = assay: Antiviral activity against influenza A virus H1N1 infected in MDCK cells assessed as inhibition of virus-induced cytopathicity; assay type: functional, organism-based; how it was run: as §3
[15] = system: Respiratory syncytial virus; assay: Antiviral activity against Respiratory syncytial virus infected in human HeLa cells assessed as inhibition of virus-induced cytopathicity; assay type: functional, organism-based; how it was run: as §1
Human alphaherpesvirus 3 = assay: Antiviral activity against Varicella-zoster virus infected in HEL cells assessed as inhibition of virus-induced cytopathicity; assay type: functional, organism-based
[16] = system: Mammalian orthoreovirus 1; assay: Antiviral activity against Reovirus 1 infected in African green monkey Vero cells assessed as inhibition of virus-induced cytopathicity; assay type: functional, organism-based; how it was run: as §1
Human betaherpesvirus 5 [17] = assay: Antiviral activity against Cytomegalovirus Davis infected in HEL cells assessed as inhibition of virus-induced cytopathicity; assay type: functional, organism-based
[18] = Selectivity index, ratio of CC50 for cat CRFK cells to IC50 for chloroquine-resistant asexual erythrocytic stage of Plasmodium falciparum Dd2; assay type: functional
How it was run: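 Ratio of CRFK CC50 (μM) to Dd2 IC50 […]. CC50 is the 50% cytotoxic concentration in feline kidney CRFK cells, measured as cell viability by colorimetric formazan-based MTS assay. Dd2 IC50 is from the parasite LDH growth-inhibition assay.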

Influenza A virus H3N2 = assay: Antiviral activity against Influenza A virus H3N2 infected in MDCK cells assessed as inhibition of virus-induced cytopathicity; assay type: functional, organism-based; how it was run: as §3

Structure (SMILES) | inhibition (Punta Toro virus) | inhibition (Human alphaherpesvirus 1 [1]) | inhibition (Human alphaherpesvirus 2) | CC50 [2] | inhibition (Coxsackievirus B4 [3]) | inhibition (Human respirovirus 3) | solubility [5] | inhibition (Sindbis virus) | logD at 24 h [6] | inhibition (Human alphaherpesvirus 1 [7]) | inhibition (Human betaherpesvirus 5 [8]) | solubility [9] | inhibition (Felid alphaherpesvirus 1) | inhibition [10] | inhibition (Coxsackievirus B4 [11]) | IC50 (Plasmodium falciparum [12]) | MCC [13] | inhibition (Vaccinia virus) | inhibition (Feline coronavirus) | inhibition [14] | other results
Clc1ccc2c(NCCCCCCCCNc3ccnc(Cl)n3)ccnc2c1 | inactive | inactive | inactive | 8 µM | inactive | inactive | 0.08 µM (≈ 0.0335 µg/mL) | inactive | 1.48 | inactive | inactive | 2.41 µM (≈ 1.01 µg/mL) | inactive | inactive | inactive | 0.912 µM | 4 µM | inactive | inactive | inactive | IC50 (Plasmodium falciparum [4]): 0.883 µM; inhibition (Influenza A virus): inactive; inhibition [15]: inactive; inhibition (Human alphaherpesvirus 3): inactive; inhibition [16]: inactive; inhibition (Human betaherpesvirus 5 [17]): inactive; Ratio CC50/IC50 [18]: 9; inhibition (Influenza A virus H3N2): inactive
Clc1ccc2c(NCCCCCCCNc3nccc(Cl)n3)ccnc2c1 | inactive | inactive | inactive | > 100 µM | inactive | inactive | 0.13 µM (≈ 0.0526 µg/mL) | inactive | 1.16 | inactive | inactive | 1.92 µM (≈ 0.776 µg/mL) | inactive | inactive | inactive | 0.383 µM | 4 µM | inactive | inactive | inactive | inhibition (Influenza A virus): inactive; inhibition [15]: inactive; inhibition (Human alphaherpesvirus 3): inactive; inhibition [16]: inactive; inhibition (Human betaherpesvirus 5 [17]): inactive; inhibition (Influenza A virus H3N2): inactive
Clc1ccc2c(NCCNc3ccnc(Cl)n3)ccnc2c1 | inactive | inactive | inactive | > 100 µM | inactive | inactive | 0.68 µM (≈ 0.227 µg/mL) | inactive | 0.489 | inactive | inactive | 2.09 µM (≈ 0.698 µg/mL) | inactive | inactive | inactive | 1.43 µM | 4 µM | inactive | inactive | inactive | inhibition (Influenza A virus): inactive; inhibition [15]: inactive; inhibition (Human alphaherpesvirus 3): inactive; inhibition [16]: inactive; inhibition (Human betaherpesvirus 5 [17]): inactive; inhibition (Influenza A virus H3N2): inactive
Clc1ccc2c(NCCCCCCCCCCNc3nccc(Cl)n3)ccnc2c1 | inactive | inactive | inactive | 4.4 µM | inactive | inactive | 0.07 µM (≈ 0.0312 µg/mL) | inactive | 1.99 | inactive | inactive | 6.82 µM (≈ 3.04 µg/mL) | inactive | inactive | inactive | 3.34 µM | 4 µM | inactive | inactive | inactive | inhibition (Influenza A virus): inactive; inhibition [15]: inactive; inhibition (Human alphaherpesvirus 3): inactive; inhibition [16]: inactive; inhibition (Human betaherpesvirus 5 [17]): inactive; inhibition (Influenza A virus H3N2): inactive
Clc1ccc2c(NCCCCCCCCNc3nccc(Cl)n3)ccnc2c1 | inactive | inactive | inactive | 10 µM | inactive | inactive | 0.09 µM (≈ 0.0377 µg/mL) | inactive | 1.51 | inactive | inactive | 2.91 µM (≈ 1.22 µg/mL) | inactive | inactive | inactive | 1.06 µM | 20 µM | inactive | inactive | inactive | inhibition (Influenza A virus): inactive; inhibition [15]: inactive; inhibition (Human alphaherpesvirus 3): inactive; inhibition [16]: inactive; inhibition (Human betaherpesvirus 5 [17]): inactive; inhibition (Influenza A virus H3N2): inactive
Clc1ccc2c(NCCCCCCCCCCCCNc3nccc(Cl)n3)ccnc2c1 | inactive | inactive | inactive | 19 µM | inactive | inactive | 0.05 µM (≈ 0.0237 µg/mL) | inactive | 2.59 | inactive | inactive | 19.4 µM (≈ 9.2 µg/mL) | inactive | inactive | inactive | 4.31 µM | 20 µM | inactive | inactive | inactive | inhibition (Influenza A virus): inactive; inhibition [15]: inactive; inhibition (Human alphaherpesvirus 3): inactive; inhibition [16]: inactive; inhibition (Human betaherpesvirus 5 [17]): inactive; inhibition (Influenza A virus H3N2): inactive
C[C@H]1[C@H](OC(=O)CCC(=O)O)O[C@@H]2O[C@@]3(C)CC[C@H]4[C@H](C)CC[C@@H]1[C@@]24OO3 [ARTESUNATE] |  |  |  |  |  |  |  |  |  |  |  |  |  |  |  | 0.0063 µM |  |  |  |  | 
CS(=O)(=O)c1ccc(-c2cnc(N)c(-c3ccc(C(F)(F)F)nc3)c2)cc1 [MMV-048] |  |  |  |  |  |  |  |  |  |  |  |  |  |  |  | 0.00901 µM |  |  |  |  | 
Clc1ccnc(N2CCOCC2)n1 | inactive | inactive | inactive | > 100 µM | inactive | inactive | 9 µM (≈ 1.8 µg/mL) | inactive | 0.13 | inactive | inactive | 12.1 µM (≈ 2.42 µg/mL) | inactive | inactive | inactive | 15 µM | > 100 µM | inactive | inactive | inactive | inhibition (Influenza A virus): inactive; inhibition [15]: inactive; inhibition (Human alphaherpesvirus 3): inactive; inhibition [16]: inactive; inhibition (Human betaherpesvirus 5 [17]): inactive; inhibition (Influenza A virus H3N2): inactive
